High-throughput results: PubChem BioAssay, Johns Hopkins Ion Channel Center
TRPC4 PAM = positive allosteric modulators of TRPC4, primary screen, cell-based, mouse TRPC4beta, HEK293 mu-opioid, Fluo-4 calcium. 310,000 tested, 0.42% active. Short transient receptor potential channel 4 (Mus musculus), Q9QUQ5. DAMGO EC20, Fluo-4 Ca2+ flux; active compounds read high. B-score at 10 µM;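 active = B-score of calcium response area above 5 SD of library B-scores, with initial fluorescence ratio within 5 SD of library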;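 also: B-score of integrated fluorescence ratio over time as area under calcium response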
TRPC4 agonist = activators of mouse TRPC4 channel, primary screen, Fluo4 calcium, HEK293 TRPC4beta/mu-opioid cells | Short transient receptor potential channel 4 (Mus musculus), Q9QUQ5 | Fluo4 calcium fluorescence; active compounds read high | B-score at 10 µM | 310,000 tested, 0.49% active;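 active = B-score above 5 SD of library B-scores, and initial fluorescence ratio not above library mean plus 5 SD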;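 also: positive B-score marks a calcium rise read as TRPC4 activation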
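Material: TRPC4beta and mu-opioid receptor HEK293 stable cells | Incubation: 45 min room-temperature Fluo4 loading, 110 s read | Detection: Kinetic Fluo4 calcium fluorescence | Measure: Integrated baseline-normalised fluorescence ratio, converted to per-well B score | Benchmarks: Low control buffer alone, high control maximal DAMGO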
TRPC6 inhibitor = mouse TRPC6 channel inhibitors, primary screen, cell-based, HEK293, membrane potential dye. Short transient receptor potential channel 6 (Mus musculus), Q61143. ACh-evoked depolarization; active compounds read low. B-score at 10 µM. 310,000 tested, 1.1% active. AID 2553, 2010;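 active = B-score under library mean minus 3 SD, initial fluorescence not abnormally high, positive integrated signal ratio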;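 also: B-score derived from integrated fluorescence ratio over the kinetic read; more negative B-score means stronger inhibition of depolarization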
Target sequence (Q61143 whole entry, looked up): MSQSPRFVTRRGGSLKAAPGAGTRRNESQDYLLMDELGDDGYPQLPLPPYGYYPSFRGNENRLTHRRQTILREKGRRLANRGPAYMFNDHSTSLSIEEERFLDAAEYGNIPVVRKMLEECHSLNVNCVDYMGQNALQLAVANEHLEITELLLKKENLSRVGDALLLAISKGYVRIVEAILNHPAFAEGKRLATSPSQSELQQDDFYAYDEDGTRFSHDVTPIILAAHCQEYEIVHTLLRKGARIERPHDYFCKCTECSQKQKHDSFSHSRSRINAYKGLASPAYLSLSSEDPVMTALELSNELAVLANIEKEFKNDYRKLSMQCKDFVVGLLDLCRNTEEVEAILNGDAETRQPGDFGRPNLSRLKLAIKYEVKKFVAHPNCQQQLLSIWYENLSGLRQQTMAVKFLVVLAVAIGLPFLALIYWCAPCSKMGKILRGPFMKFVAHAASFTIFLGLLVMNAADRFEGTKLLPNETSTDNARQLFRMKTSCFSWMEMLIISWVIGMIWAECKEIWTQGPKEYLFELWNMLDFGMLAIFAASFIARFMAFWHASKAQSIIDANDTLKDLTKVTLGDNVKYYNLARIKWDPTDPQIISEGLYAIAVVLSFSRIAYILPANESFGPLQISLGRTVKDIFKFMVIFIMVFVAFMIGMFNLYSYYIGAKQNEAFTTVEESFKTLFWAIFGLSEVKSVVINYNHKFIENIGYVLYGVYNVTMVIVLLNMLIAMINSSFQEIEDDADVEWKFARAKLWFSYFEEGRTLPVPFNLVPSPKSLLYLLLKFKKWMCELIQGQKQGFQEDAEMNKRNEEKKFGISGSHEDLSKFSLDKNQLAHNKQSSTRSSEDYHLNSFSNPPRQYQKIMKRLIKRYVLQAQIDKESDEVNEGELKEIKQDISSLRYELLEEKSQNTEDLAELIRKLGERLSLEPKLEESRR
TRPC4 inh = inhibitors of mouse TRPC4 channel, primary screen, Fluo4 calcium, HEK293 TRPC4beta/mu-opioid cells; Short transient receptor potential channel 4 (Mus musculus), Q9QUQ5; AID 2247, 2010; 300,000 tested, 0.39% active; DAMGO-evoked Fluo4 calcium flux; active compounds read low; B-score at 10 µM;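 active = B-score over 3 SD under the library average, no early fluorescence shift, positive overall ratio signal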
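Material: HEK293 cells with stable TRPC4beta plus mu-opioid receptor expression / Probe or stimulus: DAMGO in two steps, submaximal then maximal / Compound: single concentration per test compound / Technique: kinetic Fluo4 fluorescence imaging of calcium influx / Read-out: per-well B score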
TRPC6 activator = mouse TRPC6 channel activators, primary screen, cell-based, HEK293, membrane potential dye. Short transient receptor potential channel 6 (Mus musculus), Q61143. HEK293-TRPC6 membrane potential dye fluorescence; active compounds read high. B-score at 10 µM. 310,000 tested, 0.13% active;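 active = B-score of the integrated fluorescence ratio above library mean plus 3 SD, and starting fluorescence ratio within library mean plus 5 SD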;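 also: higher score means more depolarization so channel activation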
An asterisk follows results filed as active; i = inactive. Sampled rows, rich in hits. Any-hit rate of the full collection: about 2.3%.

SMILES	TRPC4 PAM	TRPC4 agonist	TRPC6 inhibitor	TRPC4 inh	TRPC6 activator
CCCCCc1ccc(OCCC[n+]2ccccc2)c(CCCCC)c1	i	i	i	i	i
CCCCNCC1C(Oc2ccc(Cl)cc2)C(=O)N1c1ccccc1C (stereo not drawn)	i	i	i	-6*	i
CCn1nc(C)c(CN2CCCC(CO)(Cc3cccc(Cl)c3)C2)c1C (stereo not drawn)	i	i	i	-6*	i
NC(=O)c1cc(S(=O)(=O)NCCc2ccc(Cl)cc2)cs1	i	i	i	i	i
CN(CCOc1ccc(Br)cc1)CC(O)c1ccccc1 (stereo not drawn)	i	149*	i	i	i
Cc1ccc(NC2=Nc3ccccc3CC2)cc1	i	54*	i	i	i
O=C(NC(c1ccccc1)c1cc(Cl)c2cccnc2c1O)c1cccnc1 (stereo not drawn)	i	i	-5.8*	i	i
CCN1CCN(c2ncc(C(=O)Nc3cc(Cl)c(OC)cc3OC)c3ccccc23)CC1	i	61*	i	i	i
COc1cccc(NCc2ccc([N+](=O)[O-])s2)c1	i	i	i	-6*	i
O=[N+]([O-])c1ccc(CN2CCCCCC2)cc1	i	i	i	i	i
O=C1Nc2cc(C(=O)NCCCN3CCOCC3)ccc2S/C1=C/c1ccccc1F	i	i	i	-6*	i
Cc1ccn2c(NC3CCCC3)c(-c3cccs3)nc2c1	i	i	i	-6*	i
COc1ccc(/C=C2\SC(=S)N(C(Cc3ccccc3)C(=O)O)C2=O)cc1 (stereo not drawn)	i	i	i	-8*	i
O=C(NC(Nc1nc2ccc([N+](=O)[O-])cc2s1)(C(F)(F)F)C(F)(F)F)c1ccccc1Cl	i	i	-6.9*	i	14*
C=CCn1cnc2scc(-c3ccc(CC)cc3)c2c1=O	i	i	i	-6*	i
CC(C)c1[nH]nc2c1C(C1C=CCCC1)C(C#N)=C(N)O2 (stereo not drawn)	21*	i	i	i	i
O=C(Cc1ccccc1)N[C@@H](Cc1ccc(O)cc1)C(=O)O	i	i	i	i	i
O=C1C2CCCN2C(c2cccs2)N1c1ccc(F)cc1 (stereo not drawn)	i	i	i	i	i
Cc1cc([N+](=O)[O-])nn1Cc1noc(C(=O)NCCCn2ccnc2)n1	i	i	i	i	i
O=[N+]([O-])c1ccc(/C=N/Nc2nc(N3CCCCCC3)nc(N3CCCCCC3)n2)o1	32*	i	i	i	i
NS(=O)(=O)c1ccc(N/N=C/c2ccc(C(=O)O)cc2)c([N+](=O)[O-])c1	i	i	i	i	i
O=C(NC1CCCCCCC1)c1cnccn1	12*	i	i	i	i
COc1cc2c(cc1OC)C(C)N(CCN1C(=O)c3ccccc3C1=O)CC2 (stereo not drawn)	i	i	i	i	i
CCN1CCN(Cc2nc3c(c(=O)[nH]c(=O)n3C)n2Cc2ccccc2Cl)CC1	28*	i	i	i	i
CN(C)S(=O)(=O)c1cccc(NC(=S)NCCc2ccccn2)c1	i	i	i	i	i
SMILES	TRPC4 PAM	TRPC4 agonist	TRPC6 inhibitor	TRPC4 inh	TRPC6 activator
CCCCNC(=O)c1sc(=S)n2c1[nH]c(=O)c1ccccc12	i	46*	i	i	i
CCOC(=O)N1CCC(NC(=O)c2cn(-c3ccc(OC)cc3)c(=O)c3ccccc23)CC1	i	i	i	i	i
COCc1c(C#N)c(NCCc2ccccc2)nc(C)c1[N+](=O)[O-]	i	i	i	i	i
Clc1ccc(OCCN2CCCCC2)cc1Cl	26*	i	i	i	i
CN(C)CCCN(C(=O)c1ccc(S(=O)(=O)N2CCCCCC2)cc1)c1nc2ccc(F)cc2s1	i	336*	i	i	i
CCOC(=O)C1CCN(S(=O)(=O)c2cc(Br)cc3c2N(C(C)=O)C(C)C3)CC1 (stereo not drawn)	i	i	i	i	i
O=C(Cn1nnc(-c2ccccc2)n1)c1ccccc1	i	i	i	i	i
S=c1[nH]nc(CCc2ccccc2)n1Cc1ccccc1	i	i	i	i	i
Cc1ccc(NS(=O)(=O)c2ccc(NS(=O)(=O)c3cccs3)cc2)cc1	16*	i	i	i	i
O=C(O)/C=C/c1cn(-c2ccccc2)nc1-c1ccc2c(c1)OCCO2	i	i	i	i	i
CNS(=O)(=O)c1cccc(C(=O)NCC2(N3CCCCC3)CCCCC2)c1	i	i	i	i	i
CCOC(=O)c1c(NC(=O)c2cnn3c2NC(c2cccc(OC)c2)CC3C(F)(F)F)sc2c1CCCC2 (stereo not drawn)	i	i	i	i	i
COc1ccc(C(CNC(=S)NCc2ccccc2)N2CCCC2)cc1 (stereo not drawn)	i	i	i	-6*	i
CC(C)C(=O)N1CCN(c2nc(-c3ccccc3)c3c(c2C#N)CCCC3)CC1	14*	i	i	i	i
CN1CCN(Cc2cn[nH]c2-c2ccc(F)cc2F)[C@@H](c2ccccc2)C1	i	i	i	-5*	i
O=C(c1cc(-c2ccccc2Cl)nc2ccccc12)N1CCC1	i	i	i	i	i
COc1ccc(OCC(=O)Nc2ccc(OC)c(S(=O)(=O)N3CCCCC3)c2)cc1	i	i	i	i	i
CN1c2ccc(Cl)cc2C(=O)NC1c1ccc([N+](=O)[O-])s1 (stereo not drawn)	i	i	i	i	i
Fc1cccc(Nc2c3c(nc4ccccc24)CCC3)c1	i	i	i	-7*	i
Cc1ccc(CN2CCN(Cc3cn[nH]c3-c3cccc(F)c3)CC2CCO)o1 (stereo not drawn)	i	i	i	i	i
c1ccc(-c2nc(NCC3CCCO3)c3ccccc3n2)nc1 (stereo not drawn)	i	i	i	i	i
